Measurements reported in ChEMBL document CHEMBL1121685, “Development of new mitomycin C and porfiromycin analogues” (J Med Chem, 1981).

Key:
Mus musculus [1] = assay: Activity of compound dose of 1 mg/kg/day against Murine B-16 Melanocarcinoma in mice; assay type: functional
Mus musculus [2] = assay: Number of tumored survivors, 45 days after administration of compound at a dose of 16 mg/kg/day in mice; assay type: functional
Mus musculus [3] = assay: Number of cured survivors, 45 days after administration of compound at a dose of 4 mg/kg/day in mice; assay type: functional
Mus musculus [4] = assay: Number of cured survivors, 45 days after administration of compound at a dose of 16 mg/kg/day in mice; assay type: functional
[5] = Therapeutic ratio is expressed as ratio of optimal dose and minimum effective dose; assay type: ADME; details: mouse; read-out: TR
Method in brief: (§1)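 10⁶ P-388 ascites cells implanted ip in CDF₁ female mice. Six mice per dose, 10 saline-injected controls, and a concurrent mitomycin C reference group. %T/C = median survival time of treated/control × 100. MED is the lowest dose giving %T/C > 125. Therapeutic ratio = optimal dose/MED.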

Mus musculus [6] = assay: Effect of compound on total white blood cell count in BDG1 male mice, after intraperitoneal administration at a dose of 51.2 mg/kg on day 5 (highest dose was twice the optimal dose); assay type: functional
Method in brief: (§2)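 Single ip dose given on day 0 to BDG₁ male mice. Total white blood cell count measured on days 3, 5 and 7, expressed as % change from control. Highest dose was at the LD₅₀, or at twice the optimal dose where so footnoted. Significance reported at p ≤ 0.05 and p ≤ 0.01. D marks death of one or more mice.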

Mus musculus [7] = assay: Activity of compound dose of 4 mg/kg/day against Murine B-16 Melanocarcinoma in mice; assay type: functional
Mus musculus [8] = species: Mus musculus; assay: Half-wave potential produced by the compound at their optimal dose; assay type: functional; parameters: unit not given here
Mus musculus [9] = assay: Activity of compound dose of 8 mg/kg/day against Murine B-16 Melanocarcinoma in mice; assay type: functional
Mus musculus [10] = assay: Activity of compound dose of 0.5 mg/kg/day against Murine B-16 Melanocarcinoma in mice; assay type: functional
Mus musculus [11] = assay: Effect of compound on total white blood cell count in BDG1 male mice, after intraperitoneal administration at a dose of 25.6 mg/kg on day 3; assay type: functional
Method in brief: (§3)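 Single ip dose given on day 0 to BDG1 male mice over a descending dose series. Total white blood cell count is expressed as % change from untreated control on days 3, 5 and 7. Significance is flagged at p ≤ 0.05 and p ≤ 0.01.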

Mus musculus [12] = assay: Effect of compound on total white blood cell count in BDG1 male mice, after intraperitoneal administration at a dose of 25.6 mg/kg on day 7; assay type: functional; method in brief: as §3
Mus musculus [13] = assay: Activity of compound dose of 2 mg/kg/day against Murine B-16 Melanocarcinoma in mice; assay type: functional
Mus musculus [14] = assay: Effect of compound on total white blood cell count in BDG1 male mice, after intraperitoneal administration at a dose of 25.6 mg/kg on day 5; assay type: functional; method in brief: as §3
Mus musculus [15] = assay: Effect of compound on total white blood cell count in BDG1 male mice, after intraperitoneal administration at a dose of 51.2 mg/kg on day 3 (highest dose was twice the optimal dose); assay type: functional; method in brief: as §2
Mus musculus [16] = species: Mus musculus; assay: Degree of leukopenia produced by compound is assessed form Percent change in white cells on days 5; assay type: functional
Method in brief: (§4)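 BDG₁ male mice received a single ip dose on day 0. The dose series topped out at the LD₅₀ level, or at twice the optimal dose for some agents. Total white blood cell count was taken on days 3, 5 and 7 and expressed as % change from untreated controls. Significance was set at p ≤ 0.05 or p ≤ 0.01.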

Mus musculus [17] = assay: Activity of compound dose of 16 mg/kg/day against Murine B-16 Melanocarcinoma in mice; assay type: functional
Mus musculus [18] = assay: Minimum effective dose that show activity against P-388 murine leukemia cells in CDF1 female mice, after intraperitoneal administration (optimal dose is 25.6 mg/kg); assay type: functional; details: P388, ip, read-out: MED; method in brief: as §1
Mus musculus [19] = assay: Antitumor activity against P-388 murine leukemia cells in CDF1 female mice after intraperitoneal administration at the specified optimal dose of 25.6 mg/kg; assay type: functional
Mus musculus [20] = assay: Minimum effective dose that show activity against P-388 murine leukemia cells in CDF1 female mice, after intraperitoneal administration (optimal dose is 12.8 mg/kg); assay type: functional; details: P388, ip, read-out: MED; method in brief: as §1
Mus musculus [21] = assay: Antitumor activity against P-388 murine leukemia cells in CDF1 female mice after intraperitoneal administration at the specified optimal dose of 12.8 mg/kg; assay type: functional
Mus musculus [22] = assay: Effect of compound on total white blood cell count in BDG1 male mice, after intraperitoneal administration at a dose of 25.6 mg/kg on day 3 (highest dose was twice the optimal dose); assay type: functional
Mus musculus [23] = assay: Effect of compound on total white blood cell count in BDG1 male mice, after intraperitoneal administration at a dose of 25.6 mg/kg on day 7 (highest dose was twice the optimal dose); assay type: functional
Mus musculus [24] = assay: Effect of compound on total white blood cell count in BDG1 male mice, after intraperitoneal administration at a dose of 12.8 mg/kg on day 5; assay type: functional; method in brief: as §4
Mus musculus [25] = assay: Effect of compound on total white blood cell count in BDG1 male mice, after intraperitoneal administration at a dose of 25.6 mg/kg on day 5 (highest dose was twice the optimal dose); assay type: functional
Mus musculus [26] = assay: Effect of compound on total white blood cell count in BDG1 male mice, after intraperitoneal administration at a dose of 12.8 mg/kg on day 3; assay type: functional; method in brief: as §4
Mus musculus [27] = assay: Effect of compound on total white blood cell count in BDG1 male mice, after intraperitoneal administration at a dose of 12.8 mg/kg on day 7; assay type: functional; method in brief: as §3
Mus musculus [28] = assay: Effect of compound on total white blood cell count in BDG1 male mice, after intraperitoneal administration at a dose of 3.98 mg/kg on day 7; assay type: functional; method in brief: as §3
Mus musculus [29] = assay: Effect of compound on total white blood cell count in BDG1 male mice, after intraperitoneal administration at a dose of 2.24 mg/kg on day 5; assay type: functional; method in brief: as §3
Mus musculus [30] = assay: Effect of compound on total white blood cell count in BDG1 male mice, after intraperitoneal administration at a dose of 2.24 mg/kg on day 7; assay type: functional; method in brief: as §3
Mus musculus [31] = assay: Effect of compound on total white blood cell count in BDG1 male mice, after intraperitoneal administration at a dose of 2.98 mg/kg on day 5; assay type: functional; method in brief: as §3
Mus musculus [32] = assay: Effect of compound on total white blood cell count in BDG1 male mice, after intraperitoneal administration at a dose of 2.98 mg/kg on day 7; assay type: functional; method in brief: as §3
Mus musculus [33] = assay: Effect of compound on total white blood cell count in BDG1 male mice, after intraperitoneal administration at a dose of 3.98 mg/kg on day 3; assay type: functional; method in brief: as §3
Mus musculus [34] = assay: Effect of compound on total white blood cell count in BDG1 male mice, after intraperitoneal administration at a dose of 5.3 mg/kg on day 3; assay type: functional; method in brief: as §2
Mus musculus [35] = assay: Minimum effective dose that show activity against P-388 murine leukemia cells in CDF1 female mice, after intraperitoneal administration (optimal dose is 3.2 mg/kg); assay type: functional; details: P388, ip, read-out: MED; method in brief: as §1
Mus musculus [36] = assay: Effect of compound on total white blood cell count in BDG1 male mice, after intraperitoneal administration at a dose of 2.98 mg/kg on day 3; assay type: functional; method in brief: as §3
Mus musculus [37] = assay: Effect of compound on total white blood cell count in BDG1 male mice, after intraperitoneal administration at a dose of 2.24 mg/kg on day 3; assay type: functional; method in brief: as §3
Mus musculus [38] = assay: Antitumor activity against P-388 murine leukemia cells in CDF1 female mice after intraperitoneal administration at the specified optimal dose of 3.2 mg/kg; assay type: functional
Mus musculus [39] = assay: Effect of compound on total white blood cell count in BDG1 male mice, after intraperitoneal administration at a dose of 3.98 mg/kg on day 5; assay type: functional; method in brief: as §3
Mus musculus [40] = assay: Effect of compound on total white blood cell count in BDG1 male mice, after intraperitoneal administration at a dose of 5.3 mg/kg on day 5; assay type: functional; method in brief: as §2
Mus musculus [41] = assay: Effect of compound on total white blood cell count in BDG1 male mice, after intraperitoneal administration at a dose of 5.3 mg/kg on day 7; assay type: functional; method in brief: as §2

C=C(C)CNC1=C(C)C(=O)C2=C(C1=O)[C@H](COC(N)=O)C1(OC)[C@@H]3N[C@@H]3CN21 (stereo partly drawn)
T/C (Mus musculus [1]): 131%
Survivors (Mus musculus [2]): 1
Survivors (Mus musculus [3]): 1
Survivors (Mus musculus [4]): 3
selectivity ratio [5]: 16
Change (Mus musculus [6]): -25%
T/C (Mus musculus [7]): 160%
E1/2 (Mus musculus [8]): -0.41
T/C (Mus musculus [9]): 186%
T/C (Mus musculus [10]): 122%
Change (Mus musculus [11]): -60%
Change (Mus musculus [12]): -34%
T/C (Mus musculus [13]): 146%
Change (Mus musculus [14]): -68%
Change (Mus musculus [15]): -60%
Change (Mus musculus [16]): -59%
T/C (Mus musculus [17]): 226%
minimal effective dose (Mus musculus [18]): 1.6 mg/kg
T/C (Mus musculus [19]): 245%

COC12[C@@H]3N[C@@H]3CN1C1=C(C(=O)C(NCc3cccs3)=C(C)C1=O)[C@@H]2COC(N)=O (stereo partly drawn)
selectivity ratio [5]: 4
minimal effective dose (Mus musculus [20]): 3.2 mg/kg
T/C (Mus musculus [21]): 167%
Change (Mus musculus [22]): -32%
Change (Mus musculus [23]): -11%
Change (Mus musculus [24]): -5%
Change (Mus musculus [25]): -33%
Change (Mus musculus [26]): -26%
Change (Mus musculus [27]): -2%

COC12[C@@H](COC(N)=O)C3=C(C(=O)C(C)=C(N4CC4)C3=O)N1C[C@@H]1[C@H]2N1C (stereo partly drawn)
Change (Mus musculus [28]): 7%
Change (Mus musculus [29]): 11%
selectivity ratio [5]: 16
Change (Mus musculus [30]): 39%
Change (Mus musculus [31]): 25%
Change (Mus musculus [32]): 31%
Change (Mus musculus [33]): -12.3%
Change (Mus musculus [34]): -15%
minimal effective dose (Mus musculus [35]): 0.2 mg/kg
Change (Mus musculus [36]): 5%
Change (Mus musculus [37]): 1%
T/C (Mus musculus [38]): 248%
Change (Mus musculus [39]): -17%
Change (Mus musculus [40]): -20%
Change (Mus musculus [41]): -13%
